Here are results for 16 molecules from the M2OR odorant receptor database.

SMILES strings stand for the structures.
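Also: active if original authors judged signal statistically different from baseline.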

In the first test the target is T1, UniProt Q8VGC6.
T1 sequence (whole entry): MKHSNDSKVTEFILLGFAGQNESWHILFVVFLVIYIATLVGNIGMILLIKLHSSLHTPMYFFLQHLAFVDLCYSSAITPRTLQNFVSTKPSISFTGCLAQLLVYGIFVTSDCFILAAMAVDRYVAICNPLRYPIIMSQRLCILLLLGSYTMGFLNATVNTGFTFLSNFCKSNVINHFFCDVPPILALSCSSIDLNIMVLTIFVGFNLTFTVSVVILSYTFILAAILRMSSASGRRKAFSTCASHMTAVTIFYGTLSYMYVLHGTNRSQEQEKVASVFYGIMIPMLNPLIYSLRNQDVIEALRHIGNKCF
The following applies: stereoisomer not certain. The gist of the method:
(§1)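 Transient luciferase assays in mammalian cell lines were common, though methods varied by source. The values come from published papers and their supplementary material, with extra details from the original authors when needed. Responsive refers to a measured signal the original authors judged statistically different from baseline, and non-responsive (inactive) to the remainder.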
For the molecule `O=CC=Cc1ccccc1`, the “odorant receptor agonist call” value is “inactive”.
Same read-out and setting: under `C=CCc1ccccc1` stands “inactive”; under `Cc1ccc(OC(=O)Cc2ccccc2)cc1`, “inactive”; under `OCc1ccc2c(c1)OCO2`, “inactive”.
The same measure, in the same setting: under `O=Cc1ccccc1` stands “inactive”; under `O=c1cc(O)c2ccccc2o1`, “inactive”; under `CSSC`, “inactive”.
On the same count and under the same terms, for `CCC1CCC(=O)O1` (stereo unspecified) the value was “active”; for `COc1ccc(C=O)cc1`, “inactive”; for `O=Cc1ccc2c(c1)OCO2`, “inactive”.

A further test concerns the target T2, UniProt Q8VGD7.
T2 sequence (whole entry): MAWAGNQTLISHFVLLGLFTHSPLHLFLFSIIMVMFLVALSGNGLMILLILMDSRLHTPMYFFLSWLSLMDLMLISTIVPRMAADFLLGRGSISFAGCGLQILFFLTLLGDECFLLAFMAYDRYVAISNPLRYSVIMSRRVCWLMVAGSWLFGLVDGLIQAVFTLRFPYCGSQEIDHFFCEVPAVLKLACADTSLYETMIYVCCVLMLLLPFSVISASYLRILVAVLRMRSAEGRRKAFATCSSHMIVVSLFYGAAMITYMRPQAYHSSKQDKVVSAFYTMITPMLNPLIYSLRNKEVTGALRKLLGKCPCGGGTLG
The following applies: stereoisomer not certain. The gist of the method: as §1
For the molecule `C=CCOC(=O)Cc1ccccc1`, the “odorant receptor agonist call” value is “inactive”.
Still for that read-out and setting: for `C=CCc1ccccc1` the value was “inactive”.
Consider `O=c1cc(O)c2ccccc2o1`, for which the “odorant receptor agonist call” value was “inactive”.
Same read-out and setting: under `CCC1CCC(=O)O1` (stereo unspecified) stands “inactive”.

Another test addresses T3, UniProt Q8VGH1.
T3 sequence (whole entry): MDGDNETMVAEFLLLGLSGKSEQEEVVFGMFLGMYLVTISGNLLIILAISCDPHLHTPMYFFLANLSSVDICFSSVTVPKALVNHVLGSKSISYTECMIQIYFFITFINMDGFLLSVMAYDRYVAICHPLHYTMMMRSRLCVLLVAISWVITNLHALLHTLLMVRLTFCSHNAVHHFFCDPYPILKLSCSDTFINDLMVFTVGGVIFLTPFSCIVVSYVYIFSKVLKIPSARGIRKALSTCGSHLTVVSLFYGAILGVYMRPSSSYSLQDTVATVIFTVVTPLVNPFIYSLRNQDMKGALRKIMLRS
The following applies: stereoisomer not certain. The gist of the method: as §1
For `C=CCOC(=O)Cc1ccccc1`, the “odorant receptor agonist call” value is “inactive”.
As for `C=CCc1ccccc1`, the “odorant receptor agonist call” value is “inactive”.
The same measure, in the same setting: under `O=c1cc(O)c2ccccc2o1` stands “inactive”; under `CCC1CCC(=O)O1` (stereo unspecified), “inactive”.

The target in a further test is T4, UniProt Q8VGJ1.
T4 sequence (whole entry): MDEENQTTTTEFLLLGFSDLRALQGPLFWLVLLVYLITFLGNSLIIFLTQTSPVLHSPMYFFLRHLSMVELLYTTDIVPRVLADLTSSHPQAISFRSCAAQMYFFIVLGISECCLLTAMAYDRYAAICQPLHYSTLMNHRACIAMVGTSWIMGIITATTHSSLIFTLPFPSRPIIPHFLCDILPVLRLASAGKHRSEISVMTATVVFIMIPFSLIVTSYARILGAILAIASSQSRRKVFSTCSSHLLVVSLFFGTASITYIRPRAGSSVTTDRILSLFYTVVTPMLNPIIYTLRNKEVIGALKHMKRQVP
The following applies: stereoisomer not certain. The gist of the method:
as §1
On to `C=CCOC(=O)Cc1ccccc1`, for which the “odorant receptor agonist call” value was “inactive”.
As to `C=CCc1ccccc1`, the “odorant receptor agonist call” value is “inactive”.
Same read-out and setting: under `O=c1cc(O)c2ccccc2o1` stands “inactive”; under `CCC1CCC(=O)O1` (stereo unspecified), “inactive”.

The next test addresses T5, UniProt Q8VGJ3.
T5 sequence (whole entry): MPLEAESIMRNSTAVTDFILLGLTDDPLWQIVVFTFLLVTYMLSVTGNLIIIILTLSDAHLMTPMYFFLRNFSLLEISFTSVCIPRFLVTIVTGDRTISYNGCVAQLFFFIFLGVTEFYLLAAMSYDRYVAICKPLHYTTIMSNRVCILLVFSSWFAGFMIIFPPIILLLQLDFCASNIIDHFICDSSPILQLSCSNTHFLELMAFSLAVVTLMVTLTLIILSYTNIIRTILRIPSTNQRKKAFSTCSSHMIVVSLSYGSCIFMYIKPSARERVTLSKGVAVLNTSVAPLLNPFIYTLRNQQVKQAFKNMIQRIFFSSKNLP
The following applies: stereoisomer not certain. In short, it runs like this:
as §1
As to `CC(C=O)Cc1ccc2c(c1)OCO2` (stereo unspecified), the “odorant receptor agonist call” value is “inactive”.
Still for that read-out and setting: for `CCCCC(Br)C(=O)O` (stereo unspecified) the value was “inactive”; for `Oc1ccccc1Br`, “inactive”.
The same measure, in the same setting: for `C=CCOC(=O)Cc1ccccc1` the value was “inactive”; for `CCCCCCC(Br)C(=O)O` (stereo unspecified), “inactive”.
The same measure, in the same setting: for `C=C(C)C1CC=C(C=O)CC1` (stereo unspecified) the value was “inactive”; for `O=CC=Cc1ccccc1`, “inactive”.
On to `Cc1ccc(OC(=O)Cc2ccccc2)cc1`, for which the “odorant receptor agonist call” value was “inactive”.
The same measure, in the same setting: for `OCc1ccc2c(c1)OCO2` the value was “inactive”; for `O=Cc1ccccc1`, “active”.
The same measure, in the same setting: for `O=c1cc(O)c2ccccc2o1` the value was “inactive”.
On the same count and under the same terms, under `CSSC` stands “inactive”; under `COc1ccc(C=O)cc1`, “inactive”; under `O=Cc1ccc2c(c1)OCO2`, “inactive”.

The target in a further test is T6, UniProt Q8VGJ5.
T6 sequence (whole entry): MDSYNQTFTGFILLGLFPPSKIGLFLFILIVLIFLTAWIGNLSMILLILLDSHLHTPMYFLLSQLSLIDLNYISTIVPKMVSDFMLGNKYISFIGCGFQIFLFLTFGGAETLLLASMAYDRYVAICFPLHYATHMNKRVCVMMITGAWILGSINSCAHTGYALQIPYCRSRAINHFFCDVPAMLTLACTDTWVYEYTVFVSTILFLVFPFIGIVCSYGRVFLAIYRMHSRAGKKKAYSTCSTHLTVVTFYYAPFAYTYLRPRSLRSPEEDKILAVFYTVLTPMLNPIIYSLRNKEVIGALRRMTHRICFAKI
The following applies: stereoisomer not certain. In short, it runs like this: as §1
In the case of `C=CCOC(=O)Cc1ccccc1`, the “odorant receptor agonist call” value was “active”.
On the same count and under the same terms, under `C=CCc1ccccc1` stands “inactive”.
Same read-out and setting: under `O=c1cc(O)c2ccccc2o1` stands “inactive”.
The same measure, in the same setting: under `CCC1CCC(=O)O1` (stereo unspecified) stands “active”.

The next test concerns the target T7, UniProt Q8VGL0.
T7 sequence (whole entry): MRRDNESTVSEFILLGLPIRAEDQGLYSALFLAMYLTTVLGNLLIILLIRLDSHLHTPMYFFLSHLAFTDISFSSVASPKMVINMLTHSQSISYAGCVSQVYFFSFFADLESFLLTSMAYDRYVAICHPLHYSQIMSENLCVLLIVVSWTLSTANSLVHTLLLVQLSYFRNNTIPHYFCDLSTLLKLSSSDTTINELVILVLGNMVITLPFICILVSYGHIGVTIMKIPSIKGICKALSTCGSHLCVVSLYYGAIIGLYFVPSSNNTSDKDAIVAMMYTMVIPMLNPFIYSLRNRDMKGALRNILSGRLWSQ
The following applies: stereoisomer not certain. In short, it runs like this: as §1
For the molecule `CC(C=O)Cc1ccc2c(c1)OCO2` (stereo unspecified), the “odorant receptor agonist call” value is “inactive”.
For the molecule `CCCCC(Br)C(=O)O` (stereo unspecified), the “odorant receptor agonist call” value is “inactive”.
On the same count and under the same terms, for `Oc1ccccc1Br` the value was “inactive”; for `C=CCOC(=O)Cc1ccccc1`, “inactive”.
As for `CCCCCCC(Br)C(=O)O` (stereo unspecified), the “odorant receptor agonist call” value is “inactive”.
`C=C(C)C1CC=C(C=O)CC1` (stereo unspecified): the “odorant receptor agonist call” value is “inactive”.
On the same count and under the same terms, for `O=CC=Cc1ccccc1` the value was “inactive”.
Same read-out and setting: for `C=CCc1ccccc1` the value was “inactive”; for `Cc1ccc(OC(=O)Cc2ccccc2)cc1`, “inactive”.
The same measure, in the same setting: under `OCc1ccc2c(c1)OCO2` stands “inactive”.
In the case of `O=Cc1ccccc1`, the “odorant receptor agonist call” value is “inactive”.
Still for that read-out and setting: under `O=c1cc(O)c2ccccc2o1` stands “inactive”.
Same read-out and setting: for `CSSC` the value was “inactive”.
Still for that read-out and setting: under `CCC1CCC(=O)O1` (stereo unspecified) stands “inactive”; under `COc1ccc(C=O)cc1`, “inactive”; under `O=Cc1ccc2c(c1)OCO2`, “inactive”.
